Test results published in ChEMBL document CHEMBL4411287, “Discovery and optimization of a series of 3-substituted indazole derivatives as multi-target kinase inhibitors for the treatment of lung squamous cell carcinoma” (Eur J Med Chem, 2019).

Biological target: Fibroblast growth factor receptor 1 (Homo sapiens, UniProt P11362)
Assay: Inhibition of FGFR1 (unknown origin) after 60 mins by ELISA
Conditions: not given

Chain of Fibroblast growth factor receptor 1 (P11362 whole entry): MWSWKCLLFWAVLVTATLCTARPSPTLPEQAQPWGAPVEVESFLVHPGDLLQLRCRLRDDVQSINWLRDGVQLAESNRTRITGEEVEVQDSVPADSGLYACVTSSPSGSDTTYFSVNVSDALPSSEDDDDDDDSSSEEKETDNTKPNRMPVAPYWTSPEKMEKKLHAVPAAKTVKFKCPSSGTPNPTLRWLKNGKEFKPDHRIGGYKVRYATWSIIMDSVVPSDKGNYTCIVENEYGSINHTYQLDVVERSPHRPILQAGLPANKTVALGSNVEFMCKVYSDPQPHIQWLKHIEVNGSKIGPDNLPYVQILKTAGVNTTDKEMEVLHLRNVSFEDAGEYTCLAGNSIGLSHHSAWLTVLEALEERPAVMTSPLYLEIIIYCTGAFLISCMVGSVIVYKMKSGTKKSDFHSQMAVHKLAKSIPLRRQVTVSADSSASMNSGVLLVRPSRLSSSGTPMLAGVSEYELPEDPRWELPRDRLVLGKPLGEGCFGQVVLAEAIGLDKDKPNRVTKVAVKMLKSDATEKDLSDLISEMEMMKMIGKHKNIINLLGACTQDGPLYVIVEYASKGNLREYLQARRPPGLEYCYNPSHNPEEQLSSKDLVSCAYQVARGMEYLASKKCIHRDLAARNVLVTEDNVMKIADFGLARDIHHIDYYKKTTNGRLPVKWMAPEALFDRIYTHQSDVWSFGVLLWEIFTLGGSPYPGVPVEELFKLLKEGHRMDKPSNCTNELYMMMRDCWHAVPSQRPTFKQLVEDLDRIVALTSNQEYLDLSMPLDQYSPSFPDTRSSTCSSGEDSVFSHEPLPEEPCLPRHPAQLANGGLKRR

| IC50 [nM] | SMILES |
| --- | --- |
| > 100 | Cc1ccc(C(=O)Nc2cccc(C(F)(F)F)c2)cc1-c1ccc2c(-c3cn[nH]c3)n[nH]c2c1 |

Test system: NCI-H2286
Assay: Antiproliferative activity against human NCI-H2286 cells at 100 nM after 72 hrs by CCK8 assay relative to control
Type: functional
Conditions: not given

| SMILES | Activity [%] |
| --- | --- |
| Cc1ccc(C(=O)Nc2cccc(C(F)(F)F)c2)cc1-c1ccc2c(-c3cnn(C4CCCCO4)c3)n[nH]c2c1 (stereo not given) | 45 |
| Cc1ccc(C(=O)Nc2cccc(C(F)(F)F)c2)cc1-c1ccc2c(-c3cnn(C(C)C)c3)n[nH]c2c1 | 31 |
| Cc1ccc(C(=O)Nc2cccc(C(F)(F)F)c2)cc1-c1ccc2c(-c3ccc(C(=O)N4CCN(C)CC4)cc3)n[nH]c2c1 | 45 |
| Cc1ccc(C(=O)Nc2cccc(C(F)(F)F)c2)cc1-c1ccc2c(-c3cnn(CCO)c3)n[nH]c2c1 | 35 |
| CCCn1cc(-c2n[nH]c3cc(-c4cc(C(=O)Nc5cccc(C(F)(F)F)c5)ccc4C)ccc23)cn1 | 41 |
| Cc1ccc(C(=O)Nc2cccc(C(F)(F)F)c2)cc1-c1ccc2c(-c3cnn(CCN4CCOCC4)c3)n[nH]c2c1 | 49 |
| Cc1ccc(C(=O)Nc2cccc(C(F)(F)F)c2)cc1-c1ccc2c(-c3ccc(CN4CCN(C)CC4)cc3)n[nH]c2c1 | 13 |

Test system: KG-1
Assay: Antiproliferative activity against human KG1 cells after 72 hrs by CCK8 assay
Conditions: KG-1, 72 h

| SMILES | IC50 [nM] |
| --- | --- |
| Cc1ccc(C(=O)Nc2cccc(C(F)(F)F)c2)cc1-c1ccc2c(-c3cnn(C4CCCCO4)c3)n[nH]c2c1 (stereo not given) | 121 |
| Cc1ccc(C(=O)Nc2cccc(C(F)(F)F)c2)cc1-c1ccc2c(-c3cnn(C4CCN(C)CC4)c3)n[nH]c2c1 | 93.3 |
| Cc1ccc(C(=O)Nc2cccc(C(F)(F)F)c2)cc1-c1ccc2c(-c3ccc(N4CCN(C)CC4)cc3)n[nH]c2c1 | 136 |
| Cc1ccc(C(=O)Nc2cccc(C(F)(F)F)c2)cc1-c1ccc2c(-c3cnn(C(C)C)c3)n[nH]c2c1 | 452 |
| Cc1ccc(C(=O)Nc2cccc(C(F)(F)F)c2)cc1-c1ccc2c(-c3ccc(C(=O)N4CCN(C)CC4)cc3)n[nH]c2c1 | 300 |
| Cc1ccc(C(=O)Nc2cccc(C(F)(F)F)c2)cc1-c1ccc2c(-c3cnn(CCO)c3)n[nH]c2c1 | 174 |
| CCCn1cc(-c2n[nH]c3cc(-c4cc(C(=O)Nc5cccc(C(F)(F)F)c5)ccc4C)ccc23)cn1 | 358 |
| Cc1ccc(C(=O)Nc2cccc(C(F)(F)F)c2)cc1-c1ccc2c(-c3cnn(CCN4CCOCC4)c3)n[nH]c2c1 | 114 |
| Cc1ccc(C(=O)Nc2cccc(C(F)(F)F)c2)cc1-c1ccc2c(-c3cn[nH]c3)n[nH]c2c1 | > 1000 |
| Cc1ccc(C(=O)Nc2cccc(C(F)(F)F)c2)cc1-c1ccc2c(-c3ccc(CN4CCN(C)CC4)cc3)n[nH]c2c1 | 120 |

Test system: not listed separately
Assay: MRT in ICR(CD-1) mouse at 10 mg/kg, po administered via gavage by triple quadrupole mass spectrometric analysis
Type: ADME, organism-based
Conditions: in vivo
Method in brief: (§1)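 Dosed by gavage at 1 mg/mL in 1% Tween80/water to male ICR mice, 18-22 g, n=3. Blood taken at 0.25, 0.5, 1, 2, 4, 8 and 24 h. Plasma precipitated with methanol:acetonitrile (1:1) containing internal standard, then UPLC-MS/MS on a C18 column with an ammonium acetate/formic acid–acetonitrile gradient. Tmax read directly from the data; MRT calculated per animal from concentration–time curves.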

| MRT [h] | SMILES |
| --- | --- |
| 3.96 | Cc1ccc(C(=O)Nc2cccc(C(F)(F)F)c2)cc1-c1ccc2c(-c3cnn(C4CCN(C)CC4)c3)n[nH]c2c1 |

Test system: not listed separately
Assay: Half life in ICR(CD-1) mouse at 10 mg/kg, po administered via gavage by triple quadrupole mass spectrometric analysis
Type: ADME, organism-based
Conditions: in vivo
Method in brief: (§2)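 Oral gavage at 1 mg/mL in 1% Tween80/water to male ICR mice (18-22 g, n=3). Plasma sampled at 0.25, 0.5, 1, 2, 4, 8 and 24 h, protein precipitated with methanol:acetonitrile (1:1) containing internal standard, and quantified by UPLC-triple quadrupole MS. AUC and MRT were taken from per-animal time-concentration curves. Cmax is the maximum plasma level and Tmax the time to reach it.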

| half-life [h] | SMILES |
| --- | --- |
| 2.75 | Cc1ccc(C(=O)Nc2cccc(C(F)(F)F)c2)cc1-c1ccc2c(-c3cnn(C4CCN(C)CC4)c3)n[nH]c2c1 |

Test system: NCI-H2286
Assay: Antiproliferative activity against human NCI-H2286 cells after 72 hrs by CCK8 assay
Conditions: NCI-H2286, 72 h

| IC50 [nM] | SMILES |
| --- | --- |
| 56.5 | Cc1ccc(C(=O)Nc2cccc(C(F)(F)F)c2)cc1-c1ccc2c(-c3cnn(C4CCN(C)CC4)c3)n[nH]c2c1 |
| 89.5 | Cc1ccc(C(=O)Nc2cccc(C(F)(F)F)c2)cc1-c1ccc2c(-c3ccc(N4CCN(C)CC4)cc3)n[nH]c2c1 |
| > 1000 | Cc1ccc(C(=O)Nc2cccc(C(F)(F)F)c2)cc1-c1ccc2c(-c3cn[nH]c3)n[nH]c2c1 |

Test system: not listed separately
Assay: Cmax in ICR(CD-1) mouse at 10 mg/kg, po administered via gavage by triple quadrupole mass spectrometric analysis
Type: ADME, organism-based
Set-up: dose 10 mg/kg, route oral
Conditions: in vivo
Method in brief: as §2

| Cmax [ng/mL] | SMILES |
| --- | --- |
| 170 | Cc1ccc(C(=O)Nc2cccc(C(F)(F)F)c2)cc1-c1ccc2c(-c3cnn(C4CCN(C)CC4)c3)n[nH]c2c1 |
| 15.9 | Cc1ccc(C(=O)Nc2cccc(C(F)(F)F)c2)cc1-c1ccc2c(-c3ccc(N4CCN(C)CC4)cc3)n[nH]c2c1 |

Test system: not listed separately
Assay: AUC (0 to t) in ICR(CD-1) mouse at 10 mg/kg, po administered via gavage by triple quadrupole mass spectrometric analysis
Type: ADME, organism-based
Conditions: in vivo
Method in brief: as §2

| AUC(0-t) [ng·h/mL] | SMILES |
| --- | --- |
| 552 | Cc1ccc(C(=O)Nc2cccc(C(F)(F)F)c2)cc1-c1ccc2c(-c3cnn(C4CCN(C)CC4)c3)n[nH]c2c1 |
| 44 | Cc1ccc(C(=O)Nc2cccc(C(F)(F)F)c2)cc1-c1ccc2c(-c3ccc(N4CCN(C)CC4)cc3)n[nH]c2c1 |

Test system: not listed separately
Assay: AUC (0 to infinity) in ICR(CD-1) mouse at 10 mg/kg, po administered via gavage by triple quadrupole mass spectrometric analysis
Type: ADME, organism-based
Set-up: dose 10 mg/kg, route oral, time infinity
Conditions: in vivo
Method in brief: as §2

| AUC(0-inf) [ng·h/mL] | SMILES |
| --- | --- |
| 563 | Cc1ccc(C(=O)Nc2cccc(C(F)(F)F)c2)cc1-c1ccc2c(-c3cnn(C4CCN(C)CC4)c3)n[nH]c2c1 |

Test system: not listed separately
Assay: Tmax in ICR(CD-1) mouse at 10 mg/kg, po administered via gavage by triple quadrupole mass spectrometric analysis
Type: ADME, organism-based
Conditions: in vivo
Method in brief: as §1

| Tmax [h] | SMILES |
| --- | --- |
| 1.33 | Cc1ccc(C(=O)Nc2cccc(C(F)(F)F)c2)cc1-c1ccc2c(-c3cnn(C4CCN(C)CC4)c3)n[nH]c2c1 |
| 1.33 | Cc1ccc(C(=O)Nc2cccc(C(F)(F)F)c2)cc1-c1ccc2c(-c3ccc(N4CCN(C)CC4)cc3)n[nH]c2c1 |

Biological target: T1, Discoidin domain-containing receptor 2 (Homo sapiens, UniProt Q16832)
T1 sequence (Q16832 whole entry): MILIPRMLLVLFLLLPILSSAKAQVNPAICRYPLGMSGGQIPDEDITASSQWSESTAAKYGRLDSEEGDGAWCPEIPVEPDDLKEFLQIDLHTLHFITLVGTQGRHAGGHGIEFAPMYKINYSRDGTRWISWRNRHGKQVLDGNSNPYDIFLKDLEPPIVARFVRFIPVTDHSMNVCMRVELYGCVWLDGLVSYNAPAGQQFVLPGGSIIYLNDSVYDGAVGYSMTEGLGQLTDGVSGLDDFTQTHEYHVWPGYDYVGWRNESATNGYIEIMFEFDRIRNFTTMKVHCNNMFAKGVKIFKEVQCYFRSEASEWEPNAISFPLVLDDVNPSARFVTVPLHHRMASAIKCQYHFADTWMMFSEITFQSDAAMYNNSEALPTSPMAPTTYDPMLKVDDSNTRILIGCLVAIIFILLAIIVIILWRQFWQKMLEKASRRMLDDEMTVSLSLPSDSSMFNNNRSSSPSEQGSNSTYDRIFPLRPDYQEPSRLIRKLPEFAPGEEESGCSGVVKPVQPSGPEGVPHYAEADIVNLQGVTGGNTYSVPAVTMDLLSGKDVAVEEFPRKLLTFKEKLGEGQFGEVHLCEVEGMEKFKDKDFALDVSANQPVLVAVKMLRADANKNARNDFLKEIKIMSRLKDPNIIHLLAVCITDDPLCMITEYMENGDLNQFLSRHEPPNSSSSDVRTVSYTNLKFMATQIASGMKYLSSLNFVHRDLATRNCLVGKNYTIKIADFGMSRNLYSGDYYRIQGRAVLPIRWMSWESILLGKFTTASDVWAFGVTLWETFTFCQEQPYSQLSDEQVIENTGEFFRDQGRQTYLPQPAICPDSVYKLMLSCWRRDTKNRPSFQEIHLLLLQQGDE
Assay: Inhibition of DDR2 (unknown origin) using poly (Glu, Tyr) 4:1 substrate after 60 mins by ELISA
Conditions: not given

| IC50 [nM] | SMILES |
| --- | --- |
| 5.2 | Cc1ccc(C(=O)Nc2cccc(C(F)(F)F)c2)cc1-c1ccc2c(-c3cnn(C4CCCCO4)c3)n[nH]c2c1 (stereo not given) |
| 3.8 | Cc1ccc(C(=O)Nc2cccc(C(F)(F)F)c2)cc1-c1ccc2c(-c3cnn(C4CCN(C)CC4)c3)n[nH]c2c1 |
| 8.8 | Cc1ccc(C(=O)Nc2cccc(C(F)(F)F)c2)cc1-c1ccc2c(-c3ccc(N4CCN(C)CC4)cc3)n[nH]c2c1 |
| 7.7 | Cc1ccc(C(=O)Nc2cccc(C(F)(F)F)c2)cc1-c1ccc2c(-c3cnn(C(C)C)c3)n[nH]c2c1 |
| 6.5 | Cc1ccc(C(=O)Nc2cccc(C(F)(F)F)c2)cc1-c1ccc2c(-c3ccc(C(=O)N4CCN(C)CC4)cc3)n[nH]c2c1 |
| 2.9 | Cc1ccc(C(=O)Nc2cccc(C(F)(F)F)c2)cc1-c1ccc2c(-c3cnn(CCO)c3)n[nH]c2c1 |
| 3.2 | CCCn1cc(-c2n[nH]c3cc(-c4cc(C(=O)Nc5cccc(C(F)(F)F)c5)ccc4C)ccc23)cn1 |
| 2.6 | Cc1ccc(C(=O)Nc2cccc(C(F)(F)F)c2)cc1-c1ccc2c(-c3cnn(CCN4CCOCC4)c3)n[nH]c2c1 |
| 55.6 | Cc1ccc(C(=O)Nc2cccc(C(F)(F)F)c2)cc1-c1ccc2c(-c3cn[nH]c3)n[nH]c2c1 |
| 6.2 | Cc1ccc(C(=O)Nc2cccc(C(F)(F)F)c2)cc1-c1ccc2c(-c3ccc(CN4CCN(C)CC4)cc3)n[nH]c2c1 |
